The source of these data is ChEMBL document CHEMBL3797187, “Design, synthesis and biological evaluation of potent FAAH inhibitors” (Bioorg Med Chem Lett, 2016).

Molecules are shown by their SMILES. pIC50: −log10 of the molar value.

Data set [1] concerns the target T1, Fatty-acid amide hydrolase 1 (Homo sapiens) (UniProt O00519).
T1 sequence (whole entry): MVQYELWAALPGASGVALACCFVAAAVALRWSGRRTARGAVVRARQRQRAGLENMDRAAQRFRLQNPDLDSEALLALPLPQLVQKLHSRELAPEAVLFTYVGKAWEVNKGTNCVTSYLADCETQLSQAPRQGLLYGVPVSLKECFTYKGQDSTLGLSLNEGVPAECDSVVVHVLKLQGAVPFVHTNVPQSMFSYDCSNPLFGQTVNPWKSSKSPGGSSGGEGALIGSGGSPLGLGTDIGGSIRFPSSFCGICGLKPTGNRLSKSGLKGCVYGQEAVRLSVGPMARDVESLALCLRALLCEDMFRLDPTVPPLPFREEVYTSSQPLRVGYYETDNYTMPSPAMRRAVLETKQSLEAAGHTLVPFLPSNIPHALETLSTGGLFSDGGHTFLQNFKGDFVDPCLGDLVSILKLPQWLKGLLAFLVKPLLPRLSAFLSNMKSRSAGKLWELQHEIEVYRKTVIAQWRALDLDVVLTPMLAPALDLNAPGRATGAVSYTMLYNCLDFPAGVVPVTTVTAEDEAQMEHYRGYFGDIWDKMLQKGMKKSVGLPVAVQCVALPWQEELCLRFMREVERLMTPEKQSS
Briefly: Inhibition of human recombinant FAAH expressed in sf21 cells using AMC-AA as substrate at 10 uM preincubated for 15 mins followed by substrate addition measured after 2 hrs by spectrophotometric analysis relative to control. Put shortly:
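Human recombinant FAAH expressed in SF21 cells, 4 U/mL, preincubated 15 min with compound at 37 °C in Tris buffer pH 9. Hydrolysis of the fluorogenic substrate AMC-arachidonamide then measured. Single-point screen at 10 µM as % inhibition. IC50 from concentration-response, mean ± SEM of three experiments performed in duplicate.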

A short description of data set [2]: Cytotoxicity against human HT-29 cells assessed as growth inhibition at 10 uM after 72 hrs by MTS assay relative to control. It is filed as cell-based. The conditions noted are these: read-out: GI. Put shortly: (§1)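 Test compounds at 10 µM on human colorectal adenocarcinoma HT29 and human embryonic kidney HEK293 cells. Cell proliferation scored colorimetrically by MTS tetrazolium reduction to formazan (NADPH-dependent oxidoreductase activity as viable-cell readout). Reported as % inhibition at 10 µM.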
For orientation: Formazan colour is commonly taken as a measure of viable cells.

The nature of data set [3]: Cytotoxicity against human HEK293 cells assessed as growth inhibition at 10 uM after 72 hrs by MTS assay relative to control. The data set is classed as cell-based. The conditions noted are these: read-out: GI. In short, it runs like this: as §1
Data set [4] deals with T2, Fatty-acid amide hydrolase 1 (Homo sapiens, UniProt O00519).
T2 sequence (O00519 whole entry): T1 sequence (whole entry)
Put plainly: Inhibition of human recombinant FAAH expressed in sf21 cells using AMC-AA as substrate preincubated for 15 mins followed by substrate addition measured after 2 hrs by spectrophotometric analysis. In short, it runs like this:
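Human recombinant FAAH expressed in SF21 cells, 4 U/mL, preincubated 15 min with compound at 37 °C in Tris buffer pH 9. Hydrolysis of the fluorogenic substrate AMC-arachidonamide then measured. IC50 from concentration-response, mean ± SEM of three experiments performed in duplicate.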

For data set [5], the target named is T1, Fatty-acid amide hydrolase 1 (Homo sapiens). Put plainly: Potency index, ratio of 5-(4-Pentyloxy-phenyl)-isoxazole-3-carboxylic acid adamantan-1-ylamide IC50 to compound IC50 for human recombinant FAAH expressed in sf21 cells.

`CN1CCN(C(=O)c2ccc(-c3ccc(-c4cc(C(=O)NC56CC7CC(CC(C7)C5)C6)no4)cn3)cc2)CC1`: the inhibition in data set [1] worked out at 10%. The inhibition at 72 h, 10 µM amounted to 0% in data set [2] and 3% in data set [3].
For `CCCCCOc1ccc(-c2cc(C(=O)NC34CC5CC(CC(C5)C3)C4)no2)cc1`, the inhibition in data set [1] was 79%.
Regarding `COc1ccc(-c2ccc(-c3cc(C(=O)NC45CC6CC(CC(C6)C4)C5)no3)cc2)cc1`, the inhibition in data set [1] was 15%. The inhibition at 72 h, 10 µM in data set [2] was 0%; in data set [3] it was 2%.
Taken in the same sequence, the figures for `COc1ccccc1-c1ccc(-c2cc(C(=O)NC34CC5CC(CC(C5)C3)C4)no2)cc1` were 47%, 2% and 25%.
Taken in the same sequence, the figures for `CN1CCN(Cc2ccc(-c3ccc(-c4cc(C(=O)NC56CC7CC(CC(C7)C5)C6)no4)cc3)cc2)CC1` were 41%, 90% and 89%.
The like results for `CC(=O)c1ccc(-c2ccc(-c3cc(C(=O)NC45CC6CC(CC(C6)C4)C5)no3)cc2)cc1` were, in that order, 18%, 4% and 5%.
Take `CC(=O)c1ccc(-c2ccc(-c3cc(C(=O)NC45CC6CC(CC(C6)C4)C5)no3)cn2)cc1`: in data set [1], the inhibition was determined as 13%. Moreover, the inhibition at 72 h, 10 µM in data set [2] was determined as 0%; in data set [3], 5%.
`COc1cccc(-c2ccc(-c3cc(C(=O)NC45CC6CC(CC(C6)C4)C5)no3)cc2)c1`: the inhibition in data set [1] worked out at 58%. The figures for the inhibition at 72 h, 10 µM in data set [2] and in data set [3] were 0% and 20%, respectively. In data set [4], the negative-log IC50 (pIC50) (commonly the IC50 on a negative log10 scale, so that one unit is a factor of ten) is 6.14.
On to `O=C(NC12CC3CC(CC(C3)C1)C2)c1cc(-c2ccc(-c3cnc4ccccc4c3)cc2)on1`, for which the inhibition in data set [1] amounted to 22%. The inhibition at 72 h, 10 µM was 0% in data set [2] and 24% in data set [3].
The like results for `O=C(NC12CC3CC(CC(C3)C1)C2)c1cc(-c2ccc(-c3ccncc3)cc2)on1` were, in that order, 17%, 1% and 9%.
Consider `O=C(NC12CC3CC(CC(C3)C1)C2)c1cc(-c2ccc(-c3ccccc3)nc2)on1`, for which, in data set [1], the inhibition amounted to 23%. Also, the inhibition at 72 h, 10 µM amounted to 0% in data set [2] and 14% in data set [3].
The like results for `O=C(NC12CC3CC(CC(C3)C1)C2)c1cc(-c2ccc(-c3ccncc3)nc2)on1` were, in that order, 23%, 0% and 1%.
The like results for `NC(=O)c1cccc(-c2ccc(-c3cc(C(=O)NC45CC6CC(CC(C6)C4)C5)no3)cc2)c1` were, in that order, 11%, 0% and 3%.
The like results for `NC(=O)c1cccc(-c2ccc(-c3cc(C(=O)NC45CC6CC(CC(C6)C4)C5)no3)cn2)c1` were, in that order, 20%, 14% and 1%.
Regarding `CN1CCN(C(=O)c2ccc(-c3ccc(-c4cc(C(=O)NC56CC7CC(CC(C7)C5)C6)no4)cc3)cc2)CC1`, the inhibition in data set [1] amounted to 23%. Moreover, the inhibition at 72 h, 10 µM in data set [2] is 24%; in data set [3], 37%.
Regarding `CN1CCN(Cc2cccc(-c3ccc(-c4cc(C(=O)NC56CC7CC(CC(C7)C5)C6)no4)cc3)c2)CC1`, the inhibition in data set [1] is 63%. Moreover, the inhibition at 72 h, 10 µM in data set [2] came to 97%; in data set [3] it was 93%. In data set [4], the pIC50 is 5.95.
As to `CN1CCN(C(=O)c2cccc(-c3ccc(-c4cc(C(=O)NC56CC7CC(CC(C7)C5)C6)no4)cc3)c2)CC1`, the inhibition in data set [1] was determined as 44%. Further, the values for the inhibition at 72 h, 10 µM in data set [2] and in data set [3] were 55% and 47%, respectively.
In the case of `O=C(NC12CC3CC(CC(C3)C1)C2)c1cc(-c2ccc(-c3cccc(C(=O)N4CCOCC4)c3)cc2)on1`, in data set [1], the inhibition came to 49%. In addition, the inhibition at 72 h, 10 µM in data set [2] was 10%; in data set [3] it was 54%.
Taken in the same sequence, the figures for `COc1ccc(-c2ccc(-c3cc(C(=O)NC45CC6CC(CC(C6)C4)C5)no3)cc2)cc1OC` were 14%, 7% and 29%.
Taken in the same sequence, the figures for `O=C(NC12CC3CC(CC(C3)C1)C2)c1cc(-c2ccc(-c3ccc(C(=O)N4CCOCC4)cc3)nc2)on1` were 12%, 0% and 10%.
`O=C(NC12CC3CC(CC(C3)C1)C2)c1cc(-c2ccc(-c3ccc(C(=O)N4CCOCC4)cc3)cc2)on1`: in data set [1], the inhibition came out at 24%. Further, the values for the inhibition at 72 h, 10 µM in data set [2] and in data set [3] were 0% and 23%, respectively.
Taken in the same sequence, the figures for `O=C(NC12CC3CC(CC(C3)C1)C2)c1cc(-c2ccc(-c3ccc4c(c3)OCO4)cc2)on1` were 18%, 0% and 9%.
Regarding `O=C(NC12CC3CC(CC(C3)C1)C2)c1cc(-c2ccc(-c3cccc(CN4CCOCC4)c3)cc2)on1`, the inhibition in data set [1] was 69%. Moreover, the figures for the inhibition at 72 h, 10 µM in data set [2] and in data set [3] were 0% and 38%, respectively. The negative logarithm of the IC50 (pIC50) in data set [4] was 6.08.
As to `N#Cc1cccc(-c2ccc(-c3cc(C(=O)NC45CC6CC(CC(C6)C4)C5)no3)cc2)c1`, the inhibition in data set [1] amounted to 64%. For the same molecule, in data set [5], the Ratio IC50 came to 2. In addition, the inhibition at 72 h, 10 µM in data set [2] and in data set [3] was 0% throughout. Also, the negative logarithm of the IC50 (pIC50) in data set [4] was 6.62.
Take `O=C(NC12CC3CC(CC(C3)C1)C2)c1cc(-c2ccc(-c3ccc(CN4CCOCC4)cc3)cc2)on1`: in data set [1], the inhibition was 16%. Besides, the inhibition at 72 h, 10 µM was 0% in data set [2] and 20% in data set [3].
Regarding `CC(=O)c1cccc(-c2ccc(-c3cc(C(=O)NC45CC6CC(CC(C6)C4)C5)no3)cc2)c1`, the inhibition in data set [1] was determined as 56%. Moreover, the inhibition at 72 h, 10 µM came out at 1% in data set [2] and 16% in data set [3]. In addition, the pIC50 in data set [4] is 6.23.
With `NC(=O)c1cccc(-c2cccc(OC(=O)NC3CCCCC3)c2)c1` [URB-597], in data set [1], the inhibition amounted to 98%. For the same molecule, the inhibition at 72 h, 10 µM in data set [2] and in data set [3] was 0% in each case.
`CC(=O)c1cccc(-c2ccc(-c3cc(C(=O)NC45CC6CC(CC(C6)C4)C5)no3)cn2)c1`: the inhibition in data set [1] stood at 22%. Also, the inhibition at 72 h, 10 µM in data set [2] amounted to 0%; in data set [3] it was 18%.
Turning to `NC(=O)c1ccc(-c2ccc(-c3cc(C(=O)NC45CC6CC(CC(C6)C4)C5)no3)cc2)cc1`, the inhibition in data set [1] came to 10%. Further, the inhibition at 72 h, 10 µM in data set [2] was 0%; in data set [3], 4%.
Taken in the same sequence, the figures for `COc1cc(-c2ccc(-c3cc(C(=O)NC45CC6CC(CC(C6)C4)C5)no3)cc2)cc(OC)c1OC` were 42%, 6% and 32%.
Taken in the same sequence, the figures for `O=C(NC12CC3CC(CC(C3)C1)C2)c1cc(-c2ccc(-c3ccco3)cc2)on1` were 31%, 0% and 12%.
